Laboratory results: ChEMBL document CHEMBL5104214, “Efficient selective targeting of Candida CYP51 by oxadiazole derivatives designed from plant cuminaldehyde” (RSC Med Chem, 2022)
≈ marks a conversion by molar mass, not a printed value.

Assays:
[1] = test system: Candida albicans; assay: Antifungal activity against Candida albicans SC5314 assessed as inhibition of fungal growth at 100 ug/ml incubated for 24 hrs by spotting assay relative to control; type: functional; set-up: scale not given: the % may be the effect or the level left; conditions: dose 100 µg/ml
In short: (§1)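 Spotting screen: SDA plates streaked with 0.1 ml culture at 10^4 CFU ml−1, 5 μl of compound applied, 24 h at 37 °C. C. albicans SC5314 or C. auris clinical isolate kept on SDA at 37 °C. Growth inhibition judged against untreated control.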

[2] = test system: [Candida] auris; assay: Antifungal activity against Candida auris clinical isolate assessed as inhibition of fungal growth at 100 ug/ml incubated for 24 hrs by spotting assay relative to control; type: functional, Candidozyma auris; set-up: scale not given: the % may be the effect or the level left; conditions: dose 100 µg/ml; in short: as §1
[3] = test system: Candida albicans; assay: Antifungal activity against Candida albicans SC5314 assessed as inhibition of fungal growth incubated for 24 hrs by microdilution assay; type: functional
In short: (§2)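 Broth microdilution per CLSI. Inoculum 10^5 CFU mL−1, compounds at 1, 3, 5, 10, 25, 50, 100 and 200 μg ml−1, 37 °C for 24 h. Turbidity read at 570 nm. MIC50 is the concentration giving 50% growth inhibition, from curve fitting. Triplicate.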

[4] = test system: [Candida] auris; assay: Antifungal activity against Candida auris clinical isolate assessed as inhibition of fungal growth incubated for 24 hrs by microdilution assay; type: functional; conditions: Candidozyma auris; in short: as §2
[5] = Cytotoxicity against human F180 cells assessed as cell growth inhibition at 3 times MIC50 against Candida albicans SC5314 incubated for 48 hrs by SRB assay; type: toxicity, cell-based; conditions: f180, 48 h
In short: (§3)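 SRB assay on normal human skin fibroblasts F-180 in DMEM with 15% FBS, 37 °C, 5% CO2. Seeded 20 000 cells/well and left overnight, then compounds at 10, 20 and 30 μg ml−1 for 48 h; DMSO vehicle ≤0.1%. TCA fixation, 0.4% SRB stain, dye solubilised in 10 mM Tris, OD 492 nm. Six repeats.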

[6] = Cytotoxicity against human F180 cells assessed as cell growth inhibition at 2.3 times MIC50 against Candida auris incubated for 48 hrs by SRB assay; type: toxicity, cell-based; conditions: f180, 48 h; in short: as §3
[7] = Cytotoxicity against human F180 cells assessed as cell growth inhibition at 10 times MIC50 against Candida albicans SC5314 incubated for 48 hrs by SRB assay; type: toxicity, cell-based; conditions: f180, 48 h; in short: as §3
[8] = Cytotoxicity against human F180 cells assessed as cell growth inhibition at 15 times MIC50 against Candida auris incubated for 48 hrs by SRB assay; type: toxicity, cell-based; conditions: f180, 48 h; in short: as §3
[9] = test system: Candida albicans; assay: Potency index, ratio of fluconazole MIC50 to test compound MIC50 for antifungal activity against Candida albicans SC5314 assessed as inhibition of fungal growth incubated for 24 hrs by microdilution assay; type: functional
In short: (§4)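 MIC50 ratio. MIC50 of fluconazole and of compound by broth microdilution: 10^5 CFU mL−1 inoculum, 1–200 μg ml−1, 37 °C for 24 h, turbidity at 570 nm, triplicate. Ratio taken as fluconazole MIC50 over compound MIC50.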

[10] = test system: [Candida] auris; assay: Potency index, ratio of fluconazole MIC50 to test compound MIC50 for antifungal activity against Candida auris clinical isolate assessed as inhibition of fungal growth incubated for 24 hrs by microdilution assay; type: functional, Candidozyma auris; in short: as §4
[11] = biological target: T1, Lanosterol 14-alpha demethylase (Candida albicans (strain SC5314 / ATCC MYA-2876) (Yeast), UniProt P10613); assay: Inhibition of candida albicans CYP51 using 7-ethoxyresorufin as fluorescent substrate incubated for 10 mins in the presence of NADPH by fluorescence based spectroscopic microtiter plate reader analysis
T1 sequence (P10613 whole entry): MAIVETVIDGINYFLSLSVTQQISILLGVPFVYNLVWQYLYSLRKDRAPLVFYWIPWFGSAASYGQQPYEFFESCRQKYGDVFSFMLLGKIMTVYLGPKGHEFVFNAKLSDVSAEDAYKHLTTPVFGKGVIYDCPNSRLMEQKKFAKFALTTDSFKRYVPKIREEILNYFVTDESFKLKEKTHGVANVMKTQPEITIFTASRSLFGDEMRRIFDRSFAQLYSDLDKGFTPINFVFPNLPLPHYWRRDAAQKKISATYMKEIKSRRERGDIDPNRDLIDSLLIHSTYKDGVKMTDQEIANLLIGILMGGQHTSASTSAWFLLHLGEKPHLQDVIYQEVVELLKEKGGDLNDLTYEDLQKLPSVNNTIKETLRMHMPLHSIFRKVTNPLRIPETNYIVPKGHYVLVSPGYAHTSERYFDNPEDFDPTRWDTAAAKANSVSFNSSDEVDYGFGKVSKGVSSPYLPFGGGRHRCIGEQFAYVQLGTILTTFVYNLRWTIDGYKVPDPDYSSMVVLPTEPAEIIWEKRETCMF
In short: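 CaCYP51 bactosomes in pH 7.4 phosphate buffer with 5 mM MgCl2 and the substrate 7-ethoxyresorufin. Inhibitor at 0, 0.1, 1, 10 and 100 μg ml−1. Started with 4 mM NADPH, shaken 10 min at 37 °C under yellow light. Resorufin read every 30 s (ex 572/em 604 nm). IC50 from curve fitting; fluconazole positive control.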

[12] = biological target: T1, Lanosterol 14-alpha demethylase; assay: Potency index, ratio of fluconazole IC50 to test compound IC50 for inhibition of Candida albicans CYP51 using 7-ethoxyresorufin as fluorescent substrate incubated for 10 mins in the presence of NADPH by fluorescence based spectroscopic microtiter plate reader analysis
In short: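 Ratio of fluconazole IC50 to compound IC50 against CaCYP51. Bactosomes with 7-ethoxyresorufin in pH 7.4 phosphate, 5 mM MgCl2. Inhibitor at 0–100 μg ml−1. Reaction started with 4 mM NADPH, 10 min at 37 °C, resorufin fluorescence ex 572/em 604 nm.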

[13] = biological target: Cytochrome P450 3A4 (Homo sapiens, UniProt P08684); assay: Inhibition of human CYP3A4 using luciferin-IPA as substrate preincubated for 10 mins followed by NADPH addition and measured after 30 mins by luminescence based assay; type: ADME
Chain of Cytochrome P450 3A4 (P08684 whole entry): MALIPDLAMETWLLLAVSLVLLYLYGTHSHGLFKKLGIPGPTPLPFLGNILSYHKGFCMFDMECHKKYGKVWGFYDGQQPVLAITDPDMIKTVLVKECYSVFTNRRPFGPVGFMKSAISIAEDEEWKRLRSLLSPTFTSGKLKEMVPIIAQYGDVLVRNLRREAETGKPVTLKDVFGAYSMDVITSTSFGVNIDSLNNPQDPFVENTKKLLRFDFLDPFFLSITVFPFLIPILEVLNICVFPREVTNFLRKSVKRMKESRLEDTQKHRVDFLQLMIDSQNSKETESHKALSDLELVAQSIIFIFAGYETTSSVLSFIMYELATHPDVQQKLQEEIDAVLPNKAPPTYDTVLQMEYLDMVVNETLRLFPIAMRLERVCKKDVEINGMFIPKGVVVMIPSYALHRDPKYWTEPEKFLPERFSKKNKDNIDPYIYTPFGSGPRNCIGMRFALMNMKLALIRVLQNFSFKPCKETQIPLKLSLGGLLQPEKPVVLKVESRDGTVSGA

[14] = test system: CYP3A4 vs Candida albicans CYP51; assay: Selectivity index, ratio of IC50 for inhibition of human CYP3A4 using luciferin-IPA as substrate to IC50 for inhibition of candida albicans CYP51 using 7-ethoxyresorufin as fluorescent substrate; type: toxicity; conditions: probe luciferin-IPA (CYP3A4), 7-ethoxyresorufin (CYP51)
[15] = biological target: T1, Lanosterol 14-alpha demethylase; assay: Inhibition of Candida albicans CYP51 assessed as ergosterol level incubated for 18 hrs by GC/MS analysis relative to control
In short: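 C. albicans colony grown in SDB 18 h at 37 °C with compound at its MIC50; untreated cells as negative control. Washed, normalized cells saponified in 60% alcoholic KOH, 80 °C 1 h. Sterols hexane-extracted, silylated (MSTFA/TMCS), analysed by GC-MS with ergosterol standard for retention time. Content expressed as AUC treated/AUC untreated × 100.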

[16] = Cytotoxicity against human F180 cells assessed as cell growth inhibition at 60 times MIC50 against Candida albicans SC5314 incubated for 48 hrs by SRB assay; type: toxicity, cell-based; conditions: f180, 48 h; in short: as §3
[17] = Cytotoxicity against human F180 cells assessed as cell growth inhibition at 37.5 times MIC50 against Candida auris incubated for 48 hrs by SRB assay; type: toxicity, cell-based; conditions: f180, 48 h; in short: as §3
[18] = Cytotoxicity against human F180 cells assessed as cell growth inhibition at 6 times MIC50 against Candida albicans SC5314 incubated for 48 hrs by SRB assay; type: toxicity, cell-based; conditions: f180, 48 h; in short: as §3
[19] = Cytotoxicity against human F180 cells assessed as cell growth inhibition at 1 times MIC50 against Candida auris incubated for 48 hrs by SRB assay; type: toxicity, cell-based; conditions: f180, 48 h; in short: as §3

Row | Compound | Activity [1] [%] | Activity [2] [%] | MIC50 [3] [µg/mL] | MIC50 [4] [µg/mL] | Activity [5] | Activity [6] | Activity [7] | Activity [8] | Ratio [9] | Ratio [10] | IC50 [11] [µM] | Ratio IC50 [12] | IC50 [13] [µM] | selectivity ratio [14] | inhibition (INH) [15] [%] | Activity [16] | Activity [17] | Activity [18] | Activity [19]
1 | COc1cccc(Nc2nnc(-c3ccc(C(C)C)cc3)o2)c1 | 83 | 85 | 10 (≈ 32.3 µM) | 12 (≈ 38.8 µM) | Non-Toxic | Non-Toxic | – | – | – | – | – | – | – | – | – | – | – | – | –
2 | CC(C)c1ccc(-c2nnc(Nc3ccc(F)cc3)o2)cc1 | 80 | 40 | 3 (≈ 10.1 µM) | 2.08 (≈ 7 µM) | – | – | Non-Toxic | Non-Toxic | – | – | – | – | – | – | – | – | – | – | –
3 | CC(C)(C)c1ccc(-c2nnc(Nc3ccc(Cl)cc3)o2)cc1 | 99.3 | 99 | 0.5 (≈ 1.53 µM) | 0.8 (≈ 2.44 µM) | – | – | – | – | 50 | 750 | 2.75 | 10 | > 30500 | > 10000 | 70.3 | Non-Toxic | Non-Toxic | – | –
4 | OC(Cn1cncn1)(Cn1cncn1)c1ccc(F)cc1F [FLUCONAZOLE] | – | – | 25 (≈ 81.6 µM) | 600 (≈ 1960 µM) | – | – | – | – | – | – | 29 | – | – | – | 35.6 | – | – | – | –
5 | COc1cccc(Nc2nnc(-c3ccc(C(C)(C)C)cc3)o2)c1 | 57 | 86 | 5 (≈ 15.5 µM) | 30 (≈ 92.8 µM) | – | – | – | – | – | – | – | – | – | – | – | – | – | Non-Toxic | Non-Toxic
